An excerpt weighted towards active compounds, which were near 9.2% of everything screened.
PTEN del growth = PTEN-deleted cell growth suppression. 140,000 tested, 1.2% active. viability, % at 10 µM. AID 827. HCT116 PTEN-null viability, CellTiter-Glo, 60 h; stronger effect = lower value;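 active means viability at or below a set limit, 4 SD under the median of all tested compounds, cut at about 3.7% in these data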;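 further: PTEN knockout HCT116 line with beta catenin targeted HCT116 as companion control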
Lmaj promast = Leishmania major promastigote growth inhibition; Leishmania major promastigotes, resazurin fluorescence viability; 200,000 tested, 9% active; inhibition, % at 10 µM; AID 1063; in the data active means inhibition above about 50%;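 further: promastigotes grown with compound for 44 hours at 28 °C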
bCat KO growth = beta-catenin-lacking colon tumor cell growth suppression | viability, % at 10 µM | 140,000 tested, 1.5% active | HCT116 beta-catenin knockout viability, CellTiter-Glo, 60 h; stronger effect = lower value;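 active means viability at or under a set limit, the compound median less 4 SD, cut at about 6% in these data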
Autophagy HCS = autophagy modulation, high-content screen; MEF GFP-LC3 puncta imaging; test concentration mostly 10 µM; calls only at 10 µM (by protocol); 190,000 tested, 0.98% active;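 active means percentage of spot-positive cells more than 3 SD above its plate mean, without a fluorescence outlier flag or 80% toxicity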
Dynein cargo inh = blocks dynein driven cargo transport along microtubules; 220,000 tested, 0.47% active; 3617.4 mouse cells, GR-EGFP nuclear translocation imaging; test concentration mostly 20 µM; stimulated with dexamethasone, 1 µM; stronger effect = lower value; AID 1381; z-score, hits read low;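 active means plate z-score of nuclear minus cytoplasmic receptor signal below a set negative limit, without overly bright fluorescence or cell loss, cut at about -3.5 in these data, passing the limit was not always enough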;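 further: z-score of nuclear minus cytoplasmic ring GR-EGFP intensity difference per well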
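Buffer or medium: tet-free, stripped-serum medium; Also added: dexamethasone, 1.0 µM final; Technique: high-content fluorescence imaging after fixation; Times: 48 h induction, 1 h compound, 30 min dex at 37 °C; Read-out: per-cell GR-EGFP intensity, nucleus versus surrounding cytoplasmic ring, well-averaged.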
Numbers stand for hits; . = inactive; / = not tested or not shown; + = active, no number.

SMILES	PTEN del growth	Lmaj promast	bCat KO growth	Autophagy HCS	Dynein cargo inh
O=C(c1ccccc1)[C@@H]1[C@@H](C(=O)c2ccc(F)cc2)[C@@]2(C(=O)Nc3ccccc32)[C@H]2c3ccccc3C=CN12	.	74	.	.	.
Oc1ccc(N2CCN(Cc3ccc(OCCCN4CCCCC4)cc3)CC2)cc1	/	.	/	.	.
COC(=O)c1oc2ccc(Br)cc2c1NC(=O)CCN1CCOCC1	.	.	.	.	.
COc1ccc(-n2c(-c3ccc(F)cc3)cnc2SCC(=O)NCc2ccco2)cc1	.	100	.	.	.
Cc1cc(C)n(-c2ccc(F)cc2CN2CCN(C3CCCC3)C(CCO)C2)n1 (stereo not drawn)	/	.	/	+	.
Cc1noc(C)c1C(=O)N1CCCC(C(=O)c2cccc(OC(C)C)c2)C1 (stereo not drawn)	/	.	/	.	.
C/C(=N\O)C(C)Oc1ccc(Cl)cc1 (stereo not drawn)	/	.	/	.	.
O=C(NCC1CCCO1)C(=Cc1cccc([N+](=O)[O-])c1)C(=O)NCC1CCCO1 (stereo not drawn)	.	.	5.2	.	.
O=C(COC(=O)CNC(=O)c1sc2ccccc2c1Cl)Nc1cc(Cl)cc(Cl)c1	/	.	/	.	.
CCOC(=O)c1sc(Nc2nc(C)cc(OC)n2)nc1C	/	56	/	.	.
CN(C)c1oc(-c2ccc(Cl)cc2)nc1S(=O)(=O)c1ccccc1	.	.	.	.	.
Cc1cccc(N2CCN(C(=O)CCN3C(=S)NC(C)(C)CC3C)CC2)c1C (stereo not drawn)	/	65.2	/	.	.
COc1cccc(NC(=O)c2cn(C)c(=O)c3cc(OC)c(OC)cc23)c1	.	.	.	.	.
CCOc1ccccc1NC(=O)c1cc(-c2ccncc2)nc2c(Cl)cccc12	/	.	/	.	.
C/C(=N/NC(=O)c1cc2ccccc2cc1O)C1C(=O)c2ccccc2C1=O	.	81	.	.	.
CCOC(=O)c1sc(Nc2nc3c(F)cccc3s2)cc1C	.	78	.	.	.
Cc1nc2ncnn2c(N2CCN(C(c3ccccc3)c3ccccc3)CC2)c1C	.	68	.	.	.
O=C(CCC1CCCN(C(=O)CCN2CCCCC2=O)C1)NCc1ccccc1F (stereo not drawn)	/	.	/	.	.
Cn1cc(CNC(=O)CC2C(=O)NCCN2CC(C)(C)C)cn1 (stereo not drawn)	/	.	/	.	.
CCCCNC(=O)Nc1ccc(C2SCCS2)cc1	/	/	/	/	.
O=C(NCc1ccccc1)C(c1ccco1)N(C(=O)c1ccccn1)c1ccc(F)cc1 (stereo not drawn)	/	.	/	.	.
CCN1CCN(c2ncnc3c2cnn3-c2ccccc2)CC1	.	.	.	.	.
COC(=O)c1ccc(Oc2nc(SC)nc(N(C)C)n2)cc1	/	/	/	/	.
CCOC(=O)C(=CNc1cc(C(F)(F)F)ccc1N1CCOCC1)C(=O)OCC	/	/	/	/	.
Cc1ccc(-n2nc(C)c(/C=N/NC(=O)c3cccnc3)c2Cl)cc1	.	57	.	.	.
SMILES	PTEN del growth	Lmaj promast	bCat KO growth	Autophagy HCS	Dynein cargo inh
CCOC(=O)c1c(C)n(-c2ccc(C)cc2)c2ccc(OCC(O)CN3CCN(C)CC3)cc12 (stereo not drawn)	/	100.3	/	.	.
CCCCOC(=O)C1=C(C)Nc2ncnn2C1c1cccc(OC)c1OC (stereo not drawn)	.	.	.	.	.
CC1=C(C(=O)OCc2ccccc2)C(c2cccnc2)c2c(n(C)c(=O)n(C)c2=O)N1 (stereo not drawn)	.	75	.	.	.
Cc1ccc(C)c(N(CC(=O)NCc2ccc3c(c2)OCO3)C(=O)CCC(=O)Nc2ccccn2)c1	.	56	.	.	.
COc1ccc(N(C(=O)c2ccccc2OC(C)=O)C(C)C2CC2)cc1 (stereo not drawn)	.	100	.	.	.
CCOC(=O)C(CC)(CC)C(=O)/C=C/c1cccc(Br)c1	/	100	/	.	.
Cn1c(=O)[nH]c(=O)c2c1nc(Br)n2C/C=N/Nc1ccccc1	/	65.2	/	.	.
CCN(CCCc1ccccc1)CCCc1ccccc1	.	95.0	.	.	.
COc1ccccc1N1CCN(C(=O)Nc2ccc(F)c(Cl)c2)CC1	/	.	/	.	.
C/C(=N\NC(=O)c1ccncc1)C12CC3CC(CC(C3)C1)C2	.	.	.	.	.
CCCCNC(=S)N1CCn2cccc2C1c1ccc(F)cc1 (stereo not drawn)	/	51.9	/	.	.
O=C(/C=C/c1ccc(Cl)cc1Cl)N(Cc1ccc(Cl)cc1)C1CCS(=O)(=O)C1 (stereo not drawn)	.	88	.	.	.
O=C(O)CCC(=O)Nc1nc2nccc(-c3ccccc3)n2n1	/	/	/	/	.
O=C(O)CCc1n[nH]c(=S)[nH]c1=O	.	.	.	/	.
COc1cccc(CNCC(O)(c2ccc(Cl)cc2)c2ccc(Cl)cc2)c1	.	65	.	.	.
Nc1c2c(nc3ccn(-c4ccccc4)c(=O)c13)CCCCC2	.	.	.	.	.
Cn1c(N)c(C(=O)COC(=O)c2ccc(S(=O)(=O)N3CCCCC3)cc2)c(=O)n(C)c1=O	/	.	/	.	.
O=C(Nc1ccc(S(=O)(=O)Nc2ccccc2)cc1)c1ccc(CN2CCOCC2)cc1	/	82	/	.	.
COC(=O)c1ccc(C(=O)OC)c(NC(=O)CN(C)Cc2ccc(Cl)c(Cl)c2)c1	.	.	.	.	.
O=C(O)CC1(CC(=O)Nc2cc(C(F)(F)F)cc(C(F)(F)F)c2)CCCCC1	/	/	/	/	.
Cc1cccc(NC(=O)c2sc3nc4c(c(-c5cccs5)c3c2N)CN(C)CC4)c1	.	55.6	.	.	.
c1cnc2ccc(C(c3nnnn3C3CCCCC3)N3CCN4CCCC4C3)cc2c1 (stereo not drawn)	.	72	.	.	.
COc1cccc(/C=N/Nc2nc(Nc3ccc([N+](=O)[O-])cc3)nc(N3CCCC3)n2)c1O	/	100	/	.	.
CC(C)Sc1nc(C(F)(F)F)cc(=O)n1-c1ccccc1	.	.	.	.	.
COc1ccccc1C(=O)Nc1nnc(SCC(=O)Nc2ccc3c(c2)oc2ccccc23)s1	.	96	.	.	.
SMILES	PTEN del growth	Lmaj promast	bCat KO growth	Autophagy HCS	Dynein cargo inh
Cc1c(NC(=O)C(C)OC(=O)CCc2ccccc2)c(=O)n(-c2ccccc2)n1C (stereo not drawn)	/	53.9	/	.	.
CC1CC(C)CN(CCOc2ccc(Br)cc2)C1 (stereo not drawn)	.	82	.	.	.
CCN(CC)c1ccc(/C=N/NC(=S)NC)c(O)c1	/	83	/	.	.
Oc1ccc(N=Nc2ccc3c(c2)OCCO3)c2ncccc12	/	/	/	/	.
COc1ccc(NC(=O)N/C=C/c2ccccc2)cc1	/	.	/	.	.
O=C(OCC(F)(F)C(F)F)c1ccccc1C(=O)Oc1ccc(F)cc1F	.	.	.	.	.
c1ccc(NCc2nc(-c3ccccc3)no2)cc1	.	.	.	.	.
CSc1nnc2n(Cc3ccccc3)c(=O)c3c4c(sc3n12)COC(C(C)C)C4 (stereo not drawn)	.	.	.	.	.

From PubChem BioAssay
